According to ChEMBL document CHEMBL4811233, “Synthesis, Structure-Activity Relationships, and Antiviral Activity of Allosteric Inhibitors of Flavivirus NS2B-NS3 Protease” (J Med Chem, 2021):

Assays:
U-87 MG = test: Cytotoxicity against human U87 cells assessed as inhibition of proliferation at 10 uM by MTT assay; type: cell-based; details: u-87mg atcc
Vero = test: Cytotoxicity against African green monkey Vero cells assessed as inhibition of proliferation at 10 uM by MTT assay; type: cell-based; details: chlorocebus sabaeus
Nonstructural protein 3 = Nonstructural protein 3 (Zika virus, UniProt A0A024AXB9); test: Inhibition Zika virus NS2B (47 to 95 residues)/NS3 (1 to 170 residues) protease expressed in Escherichia coli BL21 using 7-amino-4-methylcoumarin as substrate by fluorescence assay
Sequence of Nonstructural protein 3 (A0A024AXB9 whole entry, the tested form may be a part): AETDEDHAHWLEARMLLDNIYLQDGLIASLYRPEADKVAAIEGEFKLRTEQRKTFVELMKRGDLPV
Procedure, shortened: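 Single-chain NS2B(47–95)–Gly4-Ser-Gly4–NS3(1–170) enzyme at 1 nM in 20 mM HEPES pH 7.3 with 0.05% Triton X-100. Compound (1 nM–10 µM, triplicate) is preincubated 10 min before adding Bz-Nle-Lys-Lys-Arg-AMC at 20 µM. Fluorescence (Ex 360/Em 460 nm) is read every 30 s. IC50 comes from dose-response fitting of initial velocities, 3 independent experiments with SD.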

| SMILES | Activity (U-87 MG) | Activity (Vero) | IC50 (Nonstructural protein 3) [nM] |
| --- | --- | --- | --- |
| N#Cc1cc(-c2nc(OCC3CCNCC3)cnc2-c2ccc(CN)cc2)ccc1-c1ccoc1 | Non-Toxic | Non-Toxic | 1800 |
| NCc1ccc(-c2ncc(OCC3CCNCC3)nc2-c2cccc3[nH]cnc23)cc1 |  |  | 1600 |
| NCc1ccc(-c2nc(N3CCC[C@@H](N)C3)c3nccn3c2-c2ccc(CN)cc2)cc1 |  |  | 3500 |
| NCc1ccc(-c2nc(N)c(OCC3CCNCC3)nc2-c2ccc(CN)cc2)cc1 |  |  | 2100 |
| OCc1ccc(-c2ncc(OCC3CCNCC3)nc2-c2ccc(CO)cc2)cc1 |  |  | 510 |
| NCc1ccc(-c2ncc(OCCC3CCNCC3)nc2-c2ccc(CN)cc2)cc1 |  |  | > 10000 |
| NCc1cccc(-c2ncc(OCC3CCNCC3)nc2-c2ccc(-c3ccoc3)cc2)c1 |  |  | 2900 |
| Cc1noc(C)c1-c1nc(OCC2CCNCC2)cnc1-c1ccc(CN)cc1 |  |  | 11100 |
| NCc1ccc(-c2ncc(OCC3CCNCC3)nc2-c2ccc(CN)c(F)c2)cc1 |  |  | > 50000 |
| NCc1ccc(-c2ncc(OCC3CCNCC3)nc2-c2ccc(C3CCCCC3)cc2)cc1 | Non-Toxic | Non-Toxic | 16200 |
| NCc1ccc(-c2ncc(OCC3CCNCC3)nc2-c2ccc(C(=O)N3CCCCC3)cc2)cc1 | Non-Toxic | Non-Toxic | 3500 |
| NCc1ccc(-c2ncc(OCC3CCNCC3)nc2-c2ccc(N3CCCC3)cc2)cc1 | Non-Toxic | Non-Toxic | 2500 |
| NCc1ccc(-c2nc(OCCC3CCNCC3)cnc2-c2ccncc2)cc1 |  |  | 1700 |
| NCc1ccc(-c2ncc(OCC3CCNCC3)nc2-c2ccc(-n3cc(CO)nn3)cc2)cc1 |  |  | > 10000 |
| NCc1ccc(-c2ncc(OCC3CCNCC3)nc2-c2ccc(N3CCCCC3)cc2)cc1 | Non-Toxic | Non-Toxic | > 10000 |
| Cc1noc(C)c1-c1ccc(-c2nc(OCC3CCNCC3)cnc2-c2ccc(CN)cc2)cc1 |  |  | > 10000 |
| NCc1ccc(-c2ncc(OCC3CCNCC3)nc2-c2ccc(-c3ccoc3)cc2CO)cc1 | Non-Toxic | Non-Toxic | > 10000 |
| CC(=O)NCc1ccc(-c2ncc(OCC3CCNCC3)nc2-c2ccc(CNC(C)=O)cc2)cc1 |  |  | > 10000 |
| CN(C)Cc1ccc(-c2nc(OCC3CCNCC3)cnc2-c2cccnc2)cc1 |  |  | 9900 |
| COc1cc(-c2nc(OCC3CCNCC3)cnc2-c2ccc(CN)cc2)ccc1-c1ccoc1 | Non-Toxic | Non-Toxic | 8000 |
| CN(C)Cc1ccc(-c2ncc(OCC3CCNCC3)nc2-c2ccc(CN(C)C)cc2)cc1 |  |  | 390 |

| SMILES | Activity (U-87 MG) | Activity (Vero) | IC50 (Nonstructural protein 3) [nM] |
| --- | --- | --- | --- |
| CNCCOc1cnc(-c2ccc(CN)cc2)c(-c2ccc(-c3ccoc3)cc2)n1 |  |  | 2100 |
| c1cc(-c2ccc(-c3ncc(OCC4CCNCC4)nc3-c3ccc(-c4ccoc4)cc3)cc2)co1 |  |  | 1000 |
| NCc1ccc(-c2ncc(OCC3CCNCC3)nc2-c2ccc(-n3ccnn3)cc2)cc1 |  |  | > 10000 |
| NCc1ccc(-c2ncc(OCC3CCNCC3)nc2-c2ccc(N3CCOCC3)cc2)cc1 | Non-Toxic | Non-Toxic | > 10000 |
| NCc1ccc(-c2ncc(NCC3CCNCC3)nc2C(=O)Nc2ccc(-c3ccoc3)cc2)cc1 |  |  | 1100 |
| NCc1ccc(-c2ncc(OCC3CCNCC3)nc2-c2ccc(C3=CCNCC3)cc2)cc1 | Non-Toxic | Non-Toxic | 2900 |
| COc1cc(CN)ccc1-c1nc(OCC2CCNCC2)cnc1-c1ccncc1 |  |  | 3500 |
| NCc1ccc(-c2nc(OCC3CCNCC3)cnc2-c2ccc(O)cc2)cc1 |  |  | 8100 |
| OCc1ccc(-c2ncc(OCCC3CCNCC3)nc2-c2ccc(CO)cc2)cc1 |  |  | 2100 |
| COc1cc(-c2ccoc2)ccc1-c1nc(OCC2CCNCC2)cnc1-c1ccc(CN)cc1 | Non-Toxic | Non-Toxic | 1900 |
| NCc1ccc(-c2nc(N3CC[C@H](N)C3)c3nccn3c2-c2ccc(CN)cc2)cc1 |  |  | 19300 |
| Ic1ccc(-c2ncc(OCCCC3CCNCC3)nc2-c2ccc(I)cc2)cc1 |  |  | > 10000 |
| NCc1ccc(-c2ncc(OCC3CCNCC3)nc2-c2cccc(C3CCOC3)c2)cc1 (stereo not given) | Non-Toxic | Non-Toxic | > 10000 |
| ONCc1ccc(-c2ncc(OCC3CCNCC3)nc2-c2ccc(-c3ccoc3)cc2)cc1 |  |  | 1200 |
| Ic1ccc(-c2ncc(OCC3CCNCC3)nc2-c2ccc(I)cc2)cc1 |  |  | 520 |
| NCc1ccc(-c2ncc(OCC3CCNCC3)nc2-c2ccc(C(=O)N3CCCC3)cc2)cc1 | Non-Toxic | Non-Toxic | 13000 |
| Cc1cc(-c2nc(OCC3CCNCC3)cnc2-c2ccc(CN)cc2)ccc1-c1ccoc1 | Non-Toxic | Non-Toxic | 10600 |
| NCc1ccc(-c2nc(OCCN3CCNCC3)cnc2-c2ccc(-c3ccoc3)cc2)cc1 |  |  | 1800 |
| COc1cc(-c2ncc(OCC3CCNCC3)nc2-c2ccc(-c3ccsc3)cc2)ccc1C(N)=O |  |  | 4700 |
| NCc1ccc(-c2ncc(OCCN3CCNCC3)nc2-c2ccc(CN)cc2)cc1 |  |  | > 10000 |
| NCc1ccc(-c2ncc(OC3CCNCC3)nc2-c2ccc(-c3ccoc3)cc2)cc1 |  |  | 1600 |

| SMILES | Activity (U-87 MG) | Activity (Vero) | IC50 (Nonstructural protein 3) [nM] |
| --- | --- | --- | --- |
| NCc1ccc(-c2nc(OCC3CCNCC3)cnc2-c2ccncc2)cc1 |  |  | 320 |
| NCc1ccc(-c2ncc(OCC3CCNCC3)nc2-c2ccc(C3CCOC3)cc2)cc1 (stereo not given) | Non-Toxic | Non-Toxic | 590 |
| CN(C)Cc1ccc(-c2nc(OCC3CCNCC3)cnc2-c2ccc(O)cc2)cc1 |  |  | 20500 |
| CN(C)Cc1ccc(-c2nc(OCC3CCNCC3)cnc2-c2ccc(-c3ccoc3)cc2)cc1 |  |  | 1800 |
| NCc1ccc(-c2ncc(OCC3CCNCC3)nc2-c2ccc(C(=O)N3CCOCC3)cc2)cc1 | Non-Toxic | Non-Toxic | > 10000 |
| CC(=O)NCc1ccc(-c2ncc(OCC3CCNCC3)nc2-c2ccc(CN)cc2)cc1 |  |  | 30000 |
| NCc1ccc(-c2ncc(OCC3CCNCC3)nc2-c2ccc(-c3ccoc3)cc2F)cc1 | Non-Toxic | Non-Toxic | 8400 |
| NCc1ccc(-c2ncc(OCC3CCNCC3)nc2-c2ccc(CN)cc2)cc1 |  |  | 620 |
| CC(=O)OCc1ccc(-c2ncc(OCC3CCNCC3)nc2-c2ccc(COC(C)=O)cc2)cc1 |  |  | > 10000 |
| Cc1cc(CN)ccc1-c1ncc(OCC2CCNCC2)nc1-c1ccc(-c2ccoc2)cc1 |  |  | 2600 |
| NCCCOc1cnc(-c2ccc(CN)cc2)c(-c2ccc(-c3ccoc3)cc2)n1 |  |  | 1300 |
| NCc1ccc(-c2ncc(OCc3ccccc3)nc2-c2ccc(-c3ccoc3)cc2)cc1 |  |  | 3200 |
| NCc1ccc(-c2ncc(OCC3CCNCC3)nc2-c2ccc(C3CCNCC3)cc2)cc1 | Non-Toxic | Non-Toxic | 3100 |
| NCc1ccc(-c2nc(OCC3CCNCC3)c3nccn3c2-c2ccc(CN)cc2)cc1 |  |  | 9300 |
| NC(=O)c1ccc(-c2ncc(OCC3CCNCC3)nc2-c2ccc(-c3ccoc3)cc2)cc1F |  |  | 2300 |
| NCc1ccc(-c2ncc(NCC3CCNCC3)nc2-c2ccc(-c3ccoc3)cc2F)cc1 |  |  | 2300 |
| CN(C)Cc1ccc(-c2ncc(OCC3CCNCC3)nc2-c2ccc(-c3ccoc3)cc2)cc1 |  |  | 6100 |
| NCc1ccc(-c2ncc(OCCC3CCNCC3)nc2-c2ccc(-c3ccoc3)cc2)cc1 |  |  | 1300 |
| NCc1ccc(-c2ccc(NCC3CCNCC3)nc2-c2ccc(CN)cc2)cc1 |  |  | 3700 |
